In ChEMBL document CHEMBL3627671, “Novel derivatives of nitro-substituted salicylic acids: Synthesis, antimicrobial activity and cytotoxicity” (Bioorg Med Chem, 2015):

Legend:
Trichosporon asahii [1] = test: Antifungal activity against Trichosporon asahii 1188 after 48 hrs by microdilution broth method; type: functional; details: Trichosporon asahii, 1188, 48 h
Procedure, shortened: (§1)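 CLSI M27-A3 broth microdilution in RPMI 1640 with glutamine, buffered to pH 7.0 with MOPS; DMSO diluent. Yeast inoculum 5 × 10^3 ± 0.2 CFU/mL. Moulds grown on Sabouraud agar 3–10 days before spore harvest, final inoculum 0.5-5 × 10^4 CFU/mL, checked in a Bürker chamber. Incubated dark, humid, 35 °C, read at 24 and 48 h visually and at 540 nm. MIC taken as ≥80% (yeasts) or ≥50% (filamentous) growth reduction versus control.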

Klebsiella pneumoniae [2] = test: Antibacterial activity against Klebsiella pneumoniae D 11750/08 after 48 hrs by microdilution broth method; type: functional; details: D 11750/08, 48 h
Procedure, shortened: (§2)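 Mueller-Hinton broth microdilution (modified M07-A07), pH 7.4 (±0.2). Compounds dissolved in DMSO, tested at final 500 to 0.49 µmol/L. Inoculum in sterile water matched to 0.5 McFarland. Incubated in the dark, humid atmosphere, 35 °C, read at 24 and 48 h visually and at 540 nm. MIC taken as ≥95% growth reduction (IC95) versus control.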

Candida albicans [3] = test: Antifungal activity against Candida albicans ATCC 44859 after 24 hrs by microdilution broth method; type: functional; details: ATCC 44859, 24 h; procedure, shortened: as §1
[4] = tested on: Trichophyton mentagrophytes; test: Antifungal activity against Trichophyton mentagrophytes 445 after 24 hrs by microdilution broth method; type: functional; details: Trichophyton mentagrophytes, 445, 24 h
Mycobacterium kansasii [5] = test: Antimycobacterial activity against Mycobacterium kansasii 235/80 after 21 days; type: functional; details: 235/80, 504 h
Procedure, shortened: (§3)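 Šula's semisynthetic medium micromethod at 37 °C, read after 7, 14 and 21 days. The 1.0 McFarland suspension was diluted 10^-4. MIC determined. 6509/96 is a clinical isolate.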

Mycobacterium avium [6] = test: Antimycobacterial activity against Mycobacterium avium 330/80 after 14 days; type: functional; details: 330/80, 336 h
Candida albicans [7] = test: Antifungal activity against Candida albicans ATCC 44859 after 48 hrs by microdilution broth method; type: functional; details: ATCC 44859, 48 h; procedure, shortened: as §1
[8] = tested on: Trichophyton mentagrophytes; test: Antifungal activity against Trichophyton mentagrophytes 445 after 48 hrs by microdilution broth method; type: functional; details: Trichophyton mentagrophytes, 445, 48 h
[9] = tested on: Mycobacterium tuberculosis; test: Antimycobacterial activity against Mycobacterium tuberculosis H37Rv 331/88 after 21 days; type: functional; details: H37Rv 331/88, 504 h
HepG2 = test: Cytotoxicity against human HepG2 cells after 24 hrs […]; type: cell-based; details: HepG2, 24 h
Staphylococcus aureus [10] = test: Antibacterial activity against Staphylococcus aureus CCM 4516/08 after 24 hrs by microdilution broth method; type: functional; details: CCM 4516/08, 24 h
Escherichia coli [11] = test: Antibacterial activity against Escherichia coli CCM4517 after 48 hrs by microdilution broth method; type: functional; details: CCM4517, 48 h; procedure, shortened: as §2
Klebsiella pneumoniae [12] = test: Antibacterial activity against Klebsiella pneumoniae D 11750/08 after 24 hrs by microdilution broth method; type: functional; details: D 11750/08, 24 h; procedure, shortened: as §2
Nakaseomyces glabratus [13] = test: Antifungal activity against Candida glabrata 20/I after 48 hrs by microdilution broth method; type: functional; procedure, shortened: as §1
Mycobacterium kansasii [14] = test: Antimycobacterial activity against Mycobacterium kansasii 6509/96 after 21 days; type: functional; details: 6509/96, 504 h; procedure, shortened: as §3
Pichia kudriavzevii [15] = test: Antifungal activity against Candida krusei E28 after 24 hrs by microdilution broth method; type: functional; details: E28, 24 h; procedure, shortened: as §1
Mycobacterium kansasii [16] = test: Antimycobacterial activity against Mycobacterium kansasii 235/80 after 7 days; type: functional; details: 235/80, 168 h; procedure, shortened: as §3
Mycobacterium kansasii [17] = test: Antimycobacterial activity against Mycobacterium kansasii 6509/96 after 14 days; type: functional; details: 6509/96, 336 h; procedure, shortened: as §3
Pseudomonas aeruginosa [18] = test: Antibacterial activity against Pseudomonas aeruginosa CCM 1961 after 48 hrs by microdilution broth method; type: functional; details: CCM 1961, 48 h; procedure, shortened: as §2
Enterococcus sp. [19] = test: Antibacterial activity against Enterococcus sp. J 14365/08 after 48 hrs by microdilution broth method; type: functional; details: J 14365/08, 48 h; procedure, shortened: as §2
[20] = Selectivity index, ratio of CI50 for human HepG2 cells to MIC100 for Mycobacterium tuberculosis H37Rv 331/88
Staphylococcus aureus [21] = test: Antibacterial activity against methicillin-resistant Staphylococcus aureus H 5996/08 after 48 hrs by microdilution broth method; type: functional; details: H 5996/08, 48 h
Klebsiella pneumoniae [22] = test: Antibacterial activity against ESBL-positive Klebsiella pneumoniae J 14368/08 after 48 hrs by microdilution broth method; type: functional; details: J 14368/08, 48 h; procedure, shortened: as §2
Pseudomonas aeruginosa [23] = test: Antibacterial activity against Pseudomonas aeruginosa CCM 1961 after 24 hrs by microdilution broth method; type: functional; details: CCM 1961, 24 h; procedure, shortened: as §2
Staphylococcus aureus [24] = test: Antibacterial activity against Staphylococcus aureus CCM 4516/08 after 48 hrs by microdilution broth method; type: functional; details: CCM 4516/08, 48 h
[25] = tested on: Mycobacterium tuberculosis; test: Antimycobacterial activity against Mycobacterium tuberculosis H37Rv 331/88 after 14 days; type: functional; details: H37Rv 331/88, 336 h
Aspergillus fumigatus [26] = test: Antifungal activity against Aspergillus fumigatus 231 after 48 hrs by microdilution broth method; type: functional; details: Aspergillus fumigatus, 231, 48 h; procedure, shortened: as §1
Aspergillus fumigatus [27] = test: Antifungal activity against Aspergillus fumigatus 231 after 24 hrs by microdilution broth method; type: functional; details: Aspergillus fumigatus, 231, 24 h; procedure, shortened: as §1
Klebsiella pneumoniae [28] = test: Antibacterial activity against ESBL-positive Klebsiella pneumoniae J 14368/08 after 24 hrs by microdilution broth method; type: functional; details: J 14368/08, 24 h; procedure, shortened: as §2
[29] = tested on: Staphylococcus epidermidis; test: Antibacterial activity against Staphylococcus epidermidis H 6966/08 after 48 hrs by microdilution broth method; type: functional; details: H 6966/08, 48 h; procedure, shortened: as §2
Nakaseomyces glabratus [30] = test: Antifungal activity against Candida glabrata 20/I after 24 hrs by microdilution broth method; type: functional; procedure, shortened: as §1
Mycobacterium kansasii [31] = test: Antimycobacterial activity against Mycobacterium kansasii 235/80 after 14 days; type: functional; details: 235/80, 336 h; procedure, shortened: as §3
Mycobacterium avium [32] = test: Antimycobacterial activity against Mycobacterium avium 330/80 after 21 days; type: functional; details: 330/80, 504 h
Pichia kudriavzevii [33] = test: Antifungal activity against Candida krusei E28 after 48 hrs by microdilution broth method; type: functional; details: E28, 48 h; procedure, shortened: as §1
[34] = tested on: Staphylococcus epidermidis; test: Antibacterial activity against Staphylococcus epidermidis H 6966/08 after 24 hrs by microdilution broth method; type: functional; details: H 6966/08, 24 h; procedure, shortened: as §2
Candida tropicalis [35] = test: Antifungal activity against Candida tropicalis 156 after 24 hrs by microdilution broth method; type: functional; details: Candida tropicalis, 156, 24 h; procedure, shortened: as §1
Lichtheimia corymbifera [36] = test: Antifungal activity against Absidia corymbifera 272 after 24 hrs by microdilution broth method; type: functional; details: Lichtheimia corymbifera, 272, 24 h; procedure, shortened: as §1
Candida tropicalis [37] = test: Antifungal activity against Candida tropicalis 156 after 48 hrs by microdilution broth method; type: functional; details: Candida tropicalis, 156, 48 h; procedure, shortened: as §1
Enterococcus sp. [38] = test: Antibacterial activity against Enterococcus sp. J 14365/08 after 24 hrs by microdilution broth method; type: functional; details: J 14365/08, 24 h; procedure, shortened: as §2
Staphylococcus aureus [39] = test: Antibacterial activity against methicillin-resistant Staphylococcus aureus H 5996/08 after 24 hrs by microdilution broth method; type: functional; details: H 5996/08, 24 h
Mycobacterium kansasii [40] = test: Antimycobacterial activity against Mycobacterium kansasii 6509/96 after 7 days; type: functional; details: 6509/96, 168 h; procedure, shortened: as §3
Lichtheimia corymbifera [41] = test: Antifungal activity against Absidia corymbifera 272 after 48 hrs by microdilution broth method; type: functional; details: Lichtheimia corymbifera, 272, 48 h; procedure, shortened: as §1
Trichosporon asahii [42] = test: Antifungal activity against Trichosporon asahii 1188 after 24 hrs by microdilution broth method; type: functional; details: Trichosporon asahii, 1188, 24 h; procedure, shortened: as §1
Escherichia coli [43] = test: Antibacterial activity against Escherichia coli CCM4517 after 24 hrs by microdilution broth method; type: functional; details: CCM4517, 24 h; procedure, shortened: as §2

O=C(Nc1cccc(C(F)(F)F)c1)c1ccc([N+](=O)[O-])cc1O
> 500 µM: MIC (Candida albicans [3]) | MIC [4] | MIC (Candida albicans [7]) | MIC [8] | MIC (Nakaseomyces glabratus [13]) | MIC (Pseudomonas aeruginosa [18]) | MIC (Klebsiella pneumoniae [22]) | MIC (Pseudomonas aeruginosa [23]) | MIC (Aspergillus fumigatus [26]) | MIC (Klebsiella pneumoniae [28]) | MIC (Nakaseomyces glabratus [30]) | MIC (Pichia kudriavzevii [33]) | MIC (Candida tropicalis [35]) | MIC (Candida tropicalis [37]) | MIC (Lichtheimia corymbifera [41])
62.5 µM: MIC (Mycobacterium avium [6]) | MIC (Mycobacterium avium [32]) | MIC (Trichosporon asahii [42])
2.8 µM: IC50 (HepG2)
16 µM: MIC (Mycobacterium kansasii [5]) | MIC (Mycobacterium kansasii [14]) | MIC (Mycobacterium kansasii [17]) | MIC (Mycobacterium kansasii [31])
500 µM: MIC (Klebsiella pneumoniae [2]) | MIC (Escherichia coli [11]) | MIC (Klebsiella pneumoniae [12]) | MIC (Enterococcus sp. [19]) | MIC (Aspergillus fumigatus [27]) | MIC (Lichtheimia corymbifera [36]) | MIC (Escherichia coli [43])
3.9 µM: MIC (Staphylococcus aureus [10]) | MIC (Staphylococcus aureus [24])
1.95 µM: MIC (Staphylococcus aureus [21]) | MIC [34] | MIC (Staphylococcus aureus [39])
250 µM: MIC (Trichosporon asahii [1]) | MIC (Pichia kudriavzevii [15]) | MIC (Enterococcus sp. [38])
7.81 µM: MIC [29]
8 µM: MIC [9] | MIC (Mycobacterium kansasii [16]) | MIC [25] | MIC (Mycobacterium kansasii [40])
0.35: Selectivity Index [20]

O=C(Nc1ccc(C(F)(F)F)cc1)c1ccc([N+](=O)[O-])cc1O
> 500 µM: MIC (Pseudomonas aeruginosa [18]) | MIC (Pseudomonas aeruginosa [23])
1.2 µM: IC50 (HepG2)
31.2 µM: MIC (Trichosporon asahii [1]) | MIC (Aspergillus fumigatus [26]) | MIC (Aspergillus fumigatus [27]) | MIC (Lichtheimia corymbifera [36]) | MIC (Trichosporon asahii [42])
125 µM: MIC [8] | MIC (Nakaseomyces glabratus [30]) | MIC (Pichia kudriavzevii [33])
7.81 µM: MIC (Staphylococcus aureus [10]) | MIC (Staphylococcus aureus [24]) | MIC [29]
250 µM: MIC (Candida albicans [3]) | MIC (Candida albicans [7]) | MIC (Nakaseomyces glabratus [13]) | MIC (Enterococcus sp. [19]) | MIC (Candida tropicalis [35]) | MIC (Candida tropicalis [37]) | MIC (Enterococcus sp. [38])
2 µM: MIC (Mycobacterium kansasii [16]) | MIC [25]
4 µM: MIC [9] | MIC (Mycobacterium kansasii [31]) | MIC (Mycobacterium kansasii [40])
500 µM: MIC (Klebsiella pneumoniae [2]) | MIC (Escherichia coli [11]) | MIC (Klebsiella pneumoniae [12]) | MIC (Klebsiella pneumoniae [22]) | MIC (Klebsiella pneumoniae [28]) | MIC (Escherichia coli [43])
32 µM: MIC (Mycobacterium avium [6]) | MIC (Mycobacterium avium [32])
1.95 µM: MIC (Staphylococcus aureus [21]) | MIC [34] | MIC (Staphylococcus aureus [39])
0.3: Selectivity Index [20]
62.5 µM: MIC [4] | MIC (Pichia kudriavzevii [15]) | MIC (Lichtheimia corymbifera [41])
8 µM: MIC (Mycobacterium kansasii [5]) | MIC (Mycobacterium kansasii [14]) | MIC (Mycobacterium kansasii [17])
